Assay outcomes deposited in PubChem BioAssay by The Scripps Research Institute Molecular Screening Center.
Compounds with a hit are over-represented: about 4.6% of the library has one in this group of screens.
TAAR1 agonist: human TAAR1 agonism; CHO RD-HGA16 TAAR1, Fluo-8 calcium fluorescence; vehicle wells 0%, saturating PEA agonist 100%; 360,000 tested, 0.99% active; activation, % at 3 µM;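 active means activation above the mean activation of all test compounds in the run plus 3 SD, cut at about 38% in these data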
Target sequence (Q96RJ0 whole entry, looked up): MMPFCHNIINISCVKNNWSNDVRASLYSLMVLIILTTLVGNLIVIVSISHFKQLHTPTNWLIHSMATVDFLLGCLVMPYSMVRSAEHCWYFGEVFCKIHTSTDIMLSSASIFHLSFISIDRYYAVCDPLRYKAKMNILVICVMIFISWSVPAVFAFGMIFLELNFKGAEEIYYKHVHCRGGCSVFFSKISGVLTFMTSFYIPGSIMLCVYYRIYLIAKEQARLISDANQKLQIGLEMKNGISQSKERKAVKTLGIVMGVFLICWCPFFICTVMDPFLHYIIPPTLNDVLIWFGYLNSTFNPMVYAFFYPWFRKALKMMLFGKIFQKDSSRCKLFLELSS
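test system = CHO RD-HGA16 cells carrying human TAAR1 plus Gα16 | schedule = 17-24 h seeding, 75 min 37 °C dye, 30 min RT | compound dosing = 3 µM single concentration | control set = DMSO and PEA EC100 | replicates = n 1 | signal = Fluo-8 fluorescence, 5 s baseline then 140 s kinetic read | measure = percent activation vs PEA EC100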
OX1R antag-1: blocks the human orexin 1 receptor; 330,000 tested, 0.43% active; O43613; inhibition, % at 5 µM; CHO/OX1R cells, Fluo-8 calcium fluorescence, orexin A;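 active means inhibition above its plate's threshold, mean inhibition of all tested compounds on the plate plus 3 SD, cut at about 37% in these data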
OX1R antag-2: blocks the human orexin 1 receptor; O43613; OX1R-expressing cells, FRET antagonist read-out; inhibition, % at 6.6 µM; 330,000 tested, 1.8% active; in the data active means inhibition mostly above about 38%, no sharp cut-off; inactive means mostly below about 40%
CHO parental Ca: counter-screen: ATP calcium response change in parental CHO cells | parental CHO-K1, ATP-induced calcium, Fluo-8 fluorescence | inhibition, % at 5.6 µM | 330,000 tested, 0.63% active | AID 463079;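 active means inhibition above that plate's mean sample inhibition plus 3 SD, cut at about 26% in these data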
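Material: parental CHO cells / Compound: single nominal dose of 5.6 µM per compound / Signal: Fluo-8 fluorescence / Replicates: singlicate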
TAAR1 antag: antagonists of human TAAR1 | Q96RJ0 | 360,000 tested, 1.5% active | CHO RD-HGA16 TAAR1, Fluo-8 calcium fluorescence, antagonist | inhibition, % at 3 µM;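 active means inhibition above a per-plate cutoff, the mean inhibition of test compounds on that plate plus 3 SD, cut at about 49% in these data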
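Assay system: CHO-derived RD-HGA16 cells stably expressing human TAAR1 plus Gα16. Timing: 140 s kinetic read after compound, 140 s after agonist. Technique: kinetic Fluo-8 calcium fluorescence measurement. Measure: % inhibition of agonist calcium response.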
GPR7 antagonist: blocks human GPR7 receptor signaling | P48145 | GPR7-expressing cells, fluorescence antagonist assay | inhibition, % at 4.4 µM | 290,000 tested, 1.1% active | AID 1861; in the data active means inhibition above about 16%, passing the limit was not always enough;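 further: cells stimulated with the agonist NPW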
Target sequence (P48145 whole entry, looked up): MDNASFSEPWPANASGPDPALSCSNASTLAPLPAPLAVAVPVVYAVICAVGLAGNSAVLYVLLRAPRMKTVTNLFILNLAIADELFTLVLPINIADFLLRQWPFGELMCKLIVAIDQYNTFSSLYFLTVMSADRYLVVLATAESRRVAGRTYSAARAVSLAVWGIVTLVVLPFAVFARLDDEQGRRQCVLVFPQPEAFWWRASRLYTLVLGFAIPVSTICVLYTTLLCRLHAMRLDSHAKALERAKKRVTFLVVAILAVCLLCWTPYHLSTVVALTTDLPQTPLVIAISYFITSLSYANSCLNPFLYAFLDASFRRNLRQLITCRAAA
TAAR1 ag conf: confirmation of human TAAR1 agonists. CHO RD-HGA16 TAAR1, Fluo-8 calcium fluorescence; scaled: DMSO 0%, maximal phenethylamine 100%. 2,400 tested, 82% active. AID 651783. shares compounds with TAAR1 agonist. activation, % at 3 µM;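 active means activation above a cutoff set at the run's mean compound activation plus 3 SD, cut at about 39% in these data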
Ga16 ag counter: counter-screen for TAAR1 agonists: nonselective agonists in parental cells; shares compounds with TAAR1 agonist; CHO-Ga16 parental, Fluo-8 calcium fluorescence; normalized to maximal ATP response, DMSO zero; activation, % at 3 µM; 2,400 tested, 50% active; AID 651787;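 active means activation above the run cutoff, the mean activation over all tested wells plus 3 SD, cut at about 12% in these data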
TAAR1 desensitize: TAAR1 response desensitization, agonist counter-screen | inhibition, % at 3 µM | 2,400 tested, 46% active | CHO RD-HGA16 hTAAR1, Fluo-8 calcium, beta-PEA response inhibition | shares compounds with TAAR1 agonist;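 active means inhibition above the run cutoff, the mean inhibition of all test compounds plus 3 SD, cut at about 49% in these data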;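 further: beta-PEA stimulus applied at its EC80; loss of beta-PEA calcium signal after compound pretreatment read as receptor desensitization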
Ga16 nonsel ant: counter-screen for TAAR1 agonists: nonselective Ga16 antagonists | shares compounds with TAAR1 agonist | CHO-Ga16 ATP-induced calcium, Fluo-8 fluorescence | inhibition, % at 3 µM | 2,400 tested, 39% active | AID 651952;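 active means inhibition above the plate's mean compound inhibition plus 3 SD, computed per plate, cut at about 22% in these data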
A number is an active result; – = inactive; · = no result given.

SMILES	TAAR1 agonist	OX1R antag-1	OX1R antag-2	CHO parental Ca	TAAR1 antag	GPR7 antagonist	TAAR1 ag conf	Ga16 ag counter	TAAR1 desensitize	Ga16 nonsel ant
CCOc1ccccc1NC(=O)C1CCCN(S(=O)(=O)c2cccc3nsnc23)C1 (configuration not stated)	–	–	–	–	–	–	·	·	·	·
COc1ccc(OCC(=O)OCC(=O)Nc2cc(S(=O)(=O)N3CCOCC3)ccc2Cl)cc1	–	–	–	–	–	·	·	·	·	·
C/C(=N\NC(=O)c1nnn(-c2nonc2N)c1-c1cccs1)c1ccc(C)cc1	103.5	–	–	–	–	–	104.0	71.6	–	–
O=C(N/N=C/c1ccc(OCc2ccc(F)cc2)cc1)c1ccccc1	43	–	–	–	–	–	–	–	–	–
COC(=O)c1cccc(Nc2cc(C)n(-c3cccc(C(=O)OC)c3)c(=O)c2)c1	–	·	·	·	–	·	·	·	·	·
CCOC1=C2[C@@H](CN(S(=O)(=O)c3ccc(C)cc3)[C@H]2c2cccc3ccccc23)[C@H]2C(=O)N(C)C(=O)[C@H]2C1	–	·	·	·	–	·	·	·	·	·
N#CCCN(Cc1ccccc1)C(C(=O)NC1CCCCC1)c1ccnc2ccccc12 (configuration not stated)	–	·	·	·	–	·	·	·	·	·
Cc1ccccc1C(=O)N[C@@H](Cc1cccnc1)C(=O)N1CCC[C@H]1C(=O)NCCc1ccccc1Cl	41	·	·	·	–	·	84	19	84	–
O=C(Cc1c(F)c(F)c(F)c(F)c1F)Nc1nc(-c2ccccc2)cs1	53.9	–	47.9	48.3	–	–	83.4	32.6	68.7	30.1
CC1CCN(c2ccc3c(c2)S(=O)(=O)c2cccc(C(=O)NCc4cccc(F)c4)c2C3=O)CC1	67	–	–	–	91	·	–	36	60	62
COc1ccc(-c2csc(C(O)c3ccc(F)c(F)c3)n2)cc1 (configuration not stated)	57	·	·	·	77	·	52	33	70	53
COc1cc(C(=O)N/N=C/c2ccc(OC(=O)c3ccccc3Cl)c(OC)c2)ccc1O	·	·	·	·	·	–	·	·	·	·
COc1ccc(C(=O)/C=C/c2cccc(OCc3ccccc3)c2)cc1CSCC(=O)O	–	–	–	–	–	–	·	·	·	·
CCN(CC)c1ccc(/C=C2/C(=O)c3ccc(C(=O)O)cc3C2=O)cc1	265	83	–	–	103	–	214	199	105	98
COc1ccc([C@H]2CN(CCc3ccccc3)C(=O)[C@@H]2CC(=O)Nc2ccccc2)cc1	50.4	·	·	·	–	·	–	–	–	–
O=C(COc1ccccc1)NNC(=O)c1cc2ccccc2oc1=O	45.3	–	–	–	–	–	71.8	–	–	–
O=c1/c(=C/c2ccc(O)cc2)sc2n1CCCN=2	–	–	–	–	–	–	·	·	·	·
COc1ccc(N2CCN(c3oc(Cc4ccccc4)nc3C#N)CC2)cc1	–	–	–	–	–	–	·	·	·	·
COCc1cc(N2CCNC[C@@H]2C)ccc1N1CCN(Cc2ccccc2)[C@@H](C)C1	–	·	·	·	–	·	·	·	·	·
COc1ccc2c(c1)C(SCC(=O)NCCc1ccccc1)CC(C)(C)O2 (configuration not stated)	68	–	–	–	61	–	73	–	76	–
O=C(NCc1cccc(C(F)(F)F)c1)c1c[nH]c(=O)s1	–	·	·	·	–	·	·	·	·	·
C[C@H]1CN([C@@H](C)CO)C(=O)CCCn2nncc2CO[C@@H]1CN(C)Cc1ccc2cccnc2c1	–	·	·	·	–	·	·	·	·	·
CCCCCCN1CCN(C2CN(Cc3cn(Cc4ccc(C(F)(F)F)cc4)nn3)S(=O)(=O)C2)CC1 (configuration not stated)	–	·	·	·	–	·	·	·	·	·
CCCc1c(-c2ccc(OC)cc2)ncn1CCc1ccccc1OC	–	·	·	·	–	·	·	·	·	·
Cc1cc(N/C(=C\C(=O)c2ccccc2)c2ccccc2)ccc1Br	–	·	·	·	–	·	·	·	·	·
SMILES	TAAR1 agonist	OX1R antag-1	OX1R antag-2	CHO parental Ca	TAAR1 antag	GPR7 antagonist	TAAR1 ag conf	Ga16 ag counter	TAAR1 desensitize	Ga16 nonsel ant
CCOCCOc1cccc(C(=O)NC(c2ccccc2)c2ccccc2)c1	·	–	–	–	·	–	·	–	·	–
CC(C)N1CCC(C)(C(=O)Nc2cccc(Oc3ccccc3)c2)C1 (configuration not stated)	–	·	·	·	–	·	·	·	·	·
COc1ccc(NC(=O)c2cc(-c3cc(F)ccc3OCC3CCCO3)n[nH]2)c(C)c1 (configuration not stated)	–	·	·	·	–	·	·	·	·	·
O=c1[nH]ncc(N/N=C/c2ccccc2)c1Cl	64.0	–	–	–	78.2	–	91.9	–	92.8	–
CNC(=O)C[C@H]1C(=O)N(CCc2ccccc2)C[C@@H]1c1ccc(OC)cc1	42.5	·	·	·	–	·	76.5	–	–	–
Cc1cccc(CCN2C(Nc3ccccc3)=NC[C@@H]2CC(C)C)c1	127.2	49.5	–	–	106.8	·	111.5	87.3	102.1	80.2
COc1ccc(CNC(=O)C2CC(c3cccc([N+](=O)[O-])c3)=NO2)cc1 (configuration not stated)	–	–	–	–	–	–	·	·	·	·
NCCCCCc1nnc(SCc2ccc(Cl)c(Cl)c2)o1	49.9	–	–	–	–	–	62.4	–	–	–
COc1ccccc1CCn1cnc(Cc2ccccc2)c1C(C)C	54.0	·	·	·	–	·	71.8	–	58.8	21.8
Cn1nnnc1Sc1ncnc2scc(-c3ccsc3)c12	–	–	–	–	–	·	·	·	·	·
C=CCN1[C@@H](C)[C@H](c2ccccc2)Oc2cccc(N3CCCC(C)C3)c2S1(=O)=O (some centres not stated)	–	·	·	·	–	·	·	·	·	·
CCCCCCc1cc2cc(-c3nnc(-c4ccccc4O)o3)c(=O)oc2cc1O	48.3	–	–	–	–	–	48.4	46.4	59.4	60.3
CC(=O)C1CCC2C3CC=C4CC(SC(=N)N)CCC4(C)C3CCC12C (configuration not stated)	83.6	·	·	·	80.9	·	111.2	69.4	90.7	53.4
Nc1[nH]c(C(=O)c2ccc(Br)cc2)c(-c2ccncc2)c1C(=O)c1ccccc1	–	·	·	·	–	·	·	·	·	·
CC(C)N(C)CCOC(=O)/C=C/c1ccccc1	72.6	–	–	–	54.2	–	–	–	–	–
CN1CCC(=C(c2ccccc2)c2ccc(Br)cc2)CC1	54	–	–	–	–	·	63	34	–	–
O=C(O)C1=C(C(=O)N2CCN(C(=O)c3ccco3)CC2)CCCC1	43.1	–	–	–	–	–	51.6	–	–	–
CC(C)c1ccc(OCC(=O)NNC(=S)NC(=O)c2ccco2)c(Br)c1	43.6	–	–	–	–	–	80.8	59.0	70.0	50.9
CCOC(=O)N[C@@H](Cc1cccnc1)C(=O)N1CCC[C@H]1C(=O)NCCc1ccccc1Cl	67	·	·	·	61	·	89	–	86	–
